Drawing on ChEMBL document CHEMBL3526048, “In vitro metabolism of rivoglitazone, a novel peroxisome proliferator-activated receptor γ agonist, in rat, monkey, and human liver microsomes and freshly isolated hepatocytes” (Drug Metab Dispos, 2011), this text covers Drug metabolism for 1 compound.

A short description of series [1]: Drug metabolism in human hepatocytes assessed as formation of 2-mercapto-3-(4-((6-methoxy-1-methyl-1H-benzo[d]imidazol-2-yl)methoxy)phenyl)propanoic acid at 30 uM after 3 hrs by radio-HPLC/LC-MS/MS analysis in presence of UDPGA, UDPGA/SAM and NADPH-generating system. The format is ADME, cell-based, Hepatocyte.
For a further series, the target named is Cytochrome P450 2C19 (Homo sapiens, UniProt P33261). The series can be described thus: Activity of human CYP2C19 expressed in microsomes isolated from baculovirus infected insect cell assessed as enzyme-mediated 3-(4-((6-methoxy-1-methyl-1H-benzo[d]imidazol-2-yl)methoxy)phenyl)-2-(methylsulfinyl)propanamide formation at 20 uM after 2 hrs by radio-HPLC/LC-MS/MS analysis in presence of NADPH-generating system/SAM. Type of series: ADME.
Cytochrome P450 2C19, sequence (P33261 whole entry): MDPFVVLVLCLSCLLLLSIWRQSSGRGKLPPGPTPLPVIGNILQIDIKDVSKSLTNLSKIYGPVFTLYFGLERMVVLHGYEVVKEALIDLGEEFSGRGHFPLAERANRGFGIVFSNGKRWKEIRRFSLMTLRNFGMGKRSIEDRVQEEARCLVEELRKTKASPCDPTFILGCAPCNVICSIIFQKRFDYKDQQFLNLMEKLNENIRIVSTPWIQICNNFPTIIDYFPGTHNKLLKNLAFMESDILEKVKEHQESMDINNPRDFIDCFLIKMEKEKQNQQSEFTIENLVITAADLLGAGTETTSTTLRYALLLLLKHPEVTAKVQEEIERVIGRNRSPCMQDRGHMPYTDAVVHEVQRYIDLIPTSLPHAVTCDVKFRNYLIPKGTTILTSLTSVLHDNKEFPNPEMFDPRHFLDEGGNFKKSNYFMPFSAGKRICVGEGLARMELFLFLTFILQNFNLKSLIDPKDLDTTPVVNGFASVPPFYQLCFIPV

Another series has as its target Cytochrome P450 3A4 (Homo sapiens, UniProt P08684). Description: Activity of human CYP3A4 expressed in microsomes isolated from baculovirus infected insect cell assessed as enzyme-mediated 3-(4-((6-methoxy-1-methyl-1H-benzo[d]imidazol-2-yl)methoxy)phenyl)-2-(methylsulfinyl)propanamide formation at 20 uM after 2 hrs by radio-HPLC/LC-MS/MS analysis in presence of NADPH-generating system/SAM. The format is ADME.

The target of series [2] is T1, Cytochrome P450 2C9 (Homo sapiens, UniProt P11712). The series can be described thus: Activity of human CYP2C9 expressed in microsomes isolated from baculovirus infected insect cell assessed as enzyme-mediated 3-(4-((6-methoxy-1-methyl-1H-benzo[d]imidazol-2-yl)methoxy)phenyl)-2-(methylsulfonyl)propanamide formation at 20 uM after 2 hrs by radio-HPLC/LC-MS/MS analysis in presence of NADPH-generating system/SAM. The format is ADME.
T1 sequence (P11712 whole entry): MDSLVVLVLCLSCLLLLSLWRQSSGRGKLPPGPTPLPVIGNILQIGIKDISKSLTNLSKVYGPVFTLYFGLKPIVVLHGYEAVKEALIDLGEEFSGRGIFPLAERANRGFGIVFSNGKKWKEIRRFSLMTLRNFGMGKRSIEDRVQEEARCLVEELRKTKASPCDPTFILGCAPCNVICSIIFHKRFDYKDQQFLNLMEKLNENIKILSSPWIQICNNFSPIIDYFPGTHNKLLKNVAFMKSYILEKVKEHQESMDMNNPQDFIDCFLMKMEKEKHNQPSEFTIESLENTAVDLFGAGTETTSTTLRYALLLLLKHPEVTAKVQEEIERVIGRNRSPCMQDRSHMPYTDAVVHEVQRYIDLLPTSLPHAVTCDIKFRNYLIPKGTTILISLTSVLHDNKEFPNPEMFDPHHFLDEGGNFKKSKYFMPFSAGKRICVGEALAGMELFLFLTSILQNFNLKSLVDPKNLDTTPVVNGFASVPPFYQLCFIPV

The test system of the next series is Liver microsome. The series can be described thus: Drug metabolism in human liver microsomes assessed as formation of (2S,3S,4S,5R,6R)-6-((1-carboxy-2-(4-((6-methoxy-1-methyl-1H-benzo[d]imidazol-2-yl)methoxy)phenyl)ethylthio)carbonylamino)-3,4,5-trihydroxytetrahydro-2H-pyran-2-carboxylic acid at 20 uM after 4 hrs by radio-HPLC/LC-MS/MS analysis in presence of UDPGA and UDPGA/SAM. The format is ADME. A general note: Liver microsomes are a subcellular fraction often used to study metabolism.

For series [3], the target named is T2, Cytochrome P450 1A2 (Homo sapiens, UniProt P05177).
T2 sequence (P05177 whole entry): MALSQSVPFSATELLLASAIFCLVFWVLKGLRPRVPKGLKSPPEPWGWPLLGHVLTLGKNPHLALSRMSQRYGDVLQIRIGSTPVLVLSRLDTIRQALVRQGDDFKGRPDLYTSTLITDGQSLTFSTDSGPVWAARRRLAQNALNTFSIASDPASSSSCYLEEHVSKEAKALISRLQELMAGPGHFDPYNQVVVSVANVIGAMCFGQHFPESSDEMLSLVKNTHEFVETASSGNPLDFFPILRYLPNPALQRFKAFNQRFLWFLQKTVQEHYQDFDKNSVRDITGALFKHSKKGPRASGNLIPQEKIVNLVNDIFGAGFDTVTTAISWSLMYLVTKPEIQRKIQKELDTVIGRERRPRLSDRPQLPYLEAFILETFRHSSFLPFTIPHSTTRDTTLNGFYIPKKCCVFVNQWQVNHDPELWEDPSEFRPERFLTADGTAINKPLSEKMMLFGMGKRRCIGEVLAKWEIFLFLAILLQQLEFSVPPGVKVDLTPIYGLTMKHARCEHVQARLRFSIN
The series can be described thus: Activity of human CYP1A2 expressed in microsomes isolated from baculovirus infected insect cell assessed as enzyme-mediated 5-(4-((6-hydroxy-1-methyl-1H-benzo[d]imidazol-2-yl)methoxy)benzyl)thiazolidine-2,4-dione formation at 20 uM after 2 hrs by radio-HPLC/LC-MS/MS analysis in presence of NADPH-generating system and NADPH-generating system/SAM. The format is ADME. The gist of the method:
(§1)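 Baculovirus/insect-cell microsomes expressing single human CYPs, 1 mg/ml protein, with 50 mM potassium phosphate (pH 7.4) or 100 mM Tris-HCl (pH 7.5). NADPH-generating system: 2 mM NADP⁺, 20 mM glucose 6-phosphate, 2 units/ml G6PDH, 10 mM MgCl₂. [¹⁴C]rivoglitazone at 20 μM, 2 h at 37°C with shaking. Control used insect-cell control supersomes. Stopped with acetonitrile; supernatant concentrated under nitrogen; metabolites analysed by radio-HPLC, LC-MS and LC-MS/MS.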

Series [4] deals with T1, Cytochrome P450 2C9. The series can be described thus: Activity of human CYP2C9 expressed in microsomes isolated from baculovirus infected insect cell assessed as enzyme-mediated (2S,3S,4S,5R,6R)-6-((1-carboxy-2-(4-((6-methoxy-1-methyl-1H-benzo[d]imidazol-2-yl)methoxy)phenyl)ethylthio)carbonylamino)-3,4,5-trihydroxytetrahydro-2H-pyran-2-carboxylic acid formation at 20 uM after 2 hrs by radio-HPLC/LC-MS/MS analysis in presence of NADPH-generating system/SAM. Type of series: ADME.

The target in series [5] is T3, UDP-glucuronosyltransferase 1A4 (Homo sapiens, UniProt P22310).
T3 sequence (P22310 whole entry): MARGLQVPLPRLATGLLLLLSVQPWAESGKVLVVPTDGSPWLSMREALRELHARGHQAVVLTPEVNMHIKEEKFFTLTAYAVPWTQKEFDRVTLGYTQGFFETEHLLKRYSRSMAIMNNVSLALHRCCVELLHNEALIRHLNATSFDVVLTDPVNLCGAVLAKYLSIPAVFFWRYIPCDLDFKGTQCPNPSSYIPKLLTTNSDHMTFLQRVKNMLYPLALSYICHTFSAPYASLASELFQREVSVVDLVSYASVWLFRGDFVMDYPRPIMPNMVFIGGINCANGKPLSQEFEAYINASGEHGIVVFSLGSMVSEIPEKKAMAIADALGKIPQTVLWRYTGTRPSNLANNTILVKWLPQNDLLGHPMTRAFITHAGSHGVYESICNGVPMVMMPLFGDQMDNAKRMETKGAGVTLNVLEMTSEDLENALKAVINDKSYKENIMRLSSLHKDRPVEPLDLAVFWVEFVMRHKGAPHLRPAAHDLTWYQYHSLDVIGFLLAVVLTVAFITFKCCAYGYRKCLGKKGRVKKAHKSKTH
The series can be described thus: Activity of human UGT1A4 expressed in microsomes isolated from baculovirus infected insect cell assessed as enzyme-mediated (2S,3S,4S,5R,6R)-3,4,5-trihydroxy-6-(5-(4-((6-methoxy-1-methyl-1H-benzo[d]imidazol-2-yl)methoxy)benzyl)-2,4-dioxothiazolidin-3-yl)tetrahydro-2H-pyran-2-carboxylic acid formation at 20 uM after 4 hrs by radio-HPLC/LC-MS/MS analysis in presence of UDPGA. The format is ADME.

The target in series [6] is T2, Cytochrome P450 1A2. The series can be described thus: Activity of human CYP1A2 expressed in microsomes isolated from baculovirus infected insect cell assessed as enzyme-mediated 2-mercapto-3-(4-((6-methoxy-1-methyl-1H-benzo[d]imidazol-2-yl)methoxy)phenyl)propanamide formation at 20 uM after 2 hrs by radio-HPLC/LC-MS/MS analysis in presence of NADPH-generating system and NADPH-generating system/SAM. Type of series: ADME. The gist of the method: as §1

Cytochrome P450 3A4, sequence (P08684 whole entry): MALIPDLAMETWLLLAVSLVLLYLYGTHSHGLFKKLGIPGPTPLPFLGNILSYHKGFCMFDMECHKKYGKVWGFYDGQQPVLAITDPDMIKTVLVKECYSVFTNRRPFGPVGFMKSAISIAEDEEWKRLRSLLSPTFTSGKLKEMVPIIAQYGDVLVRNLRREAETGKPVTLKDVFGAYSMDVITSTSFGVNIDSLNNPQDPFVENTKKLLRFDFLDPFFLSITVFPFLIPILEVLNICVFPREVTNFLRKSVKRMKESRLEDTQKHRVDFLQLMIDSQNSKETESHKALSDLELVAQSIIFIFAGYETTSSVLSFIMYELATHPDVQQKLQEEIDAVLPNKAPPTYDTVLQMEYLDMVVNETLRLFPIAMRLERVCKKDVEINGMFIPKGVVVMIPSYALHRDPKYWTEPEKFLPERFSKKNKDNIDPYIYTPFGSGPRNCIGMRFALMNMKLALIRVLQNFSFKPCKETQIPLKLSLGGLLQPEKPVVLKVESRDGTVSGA

`COc1ccc2nc(COc3ccc(C[14CH]4SC(=O)NC4=O)cc3)n(C)c2c1.Cl` (racemic): the Drug metabolism result in series [1] is given as “metabolite_not_detected”; at Cytochrome P450 2C19 it was “metabolite_not_detected”; at Cytochrome P450 3A4, “metabolite_not_detected”; on Cytochrome P450 2C9 [2] it was “metabolite_not_detected”; in the series on Liver microsome, “metabolite_detected”; at Cytochrome P450 1A2 [3], “metabolite_detected”. The Drug metabolism result is given as “metabolite_not_detected” at Cytochrome P450 2C9 [4], “metabolite_not_detected” in series [5] and “metabolite_detected” on Cytochrome P450 1A2 [6].
